Key:
Assay in all cases: HPLC assay, Michaelis-Menten regression
Type in all cases: biochemical, Cistanche tubulosa
CtUGT85AF12 = details: read-out: apparent KM; UDP-glucose donor; optimal conditions (supplement)
Procedure, shortened: (§1)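 Recombinant enzyme is expressed in E. coli and purified. Kinetic reactions follow supplementary methods. They are stopped with a double volume of methanol and centrifuged at 12,000 × g for 30 min, and the supernatant is analysed by HPLC. Kinetic constants come from nonlinear Michaelis-Menten regression.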

CtUGT85A191 = details: read-out: apparent KM; UDP-glucose donor; optimal conditions (supplement)
Procedure, shortened: as §1

CtUGT79G13 = details: UDP-rhamnose donor; optimal conditions (supplement)
CtUGT73EV1 = details: UDP-glucose donor; optimal conditions (supplement)

Work on `OCCc1ccc(O)c(O)c1` [compound 10, hydroxytyrosol] yielded a Km (CtUGT85AF12) of 75.7 ± 12 µM and a Km (CtUGT85A191) of 288 ± 36.8 µM.

In the case of `OCCc1ccc(O)cc1` [compound 9, tyrosol], the Km (CtUGT85AF12) is reported as 9.92 ± 2.2 µM and the Km (CtUGT85A191) is reported as 138 ± 22.7 µM.

Work on `O=C(/C=C/c1ccc(O)c(O)c1)O[C@H]1[C@H](O)[C@@H](O)[C@H](OCCc2ccc(O)c(O)c2)O[C@@H]1CO` [compound 18, calA] yielded a Km (CtUGT79G13) of 77.8 ± 6.1 µM.

`C[C@@H]1O[C@@H](O[C@@H]2[C@@H](O)[C@H](OCCc3ccc(O)c(O)c3)O[C@H](CO)[C@H]2OC(=O)/C=C/c2ccc(O)c(O)c2)[C@H](O)[C@H](O)[C@H]1O` [compound 20, acteoside] showed a Km (CtUGT73EV1) of 135 ± 24.1 µM.

Source: paper PMC11751479 (Nature Communications, 2025)
